In ChEMBL document CHEMBL5058577, “EUbOPEN Chemogenomics Library 2 (Multiplex)” (2022):

Test system: Fibroblast
Test: Multiplex assay against human fibroblast
Format: toxicity, cell-based
Outline: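 Live cells carried four stains from seeding: Hoechst33342, BioTracker Green Microtubule Cytoskeleton Dye, MitoTracker Red and Annexin V Alexa Fluor 680. They were imaged on a CQ1 microscope at 37°C and 5% CO2 after compound addition. Using CellPathfinder machine-learning gating, cells were split into Hoechst high-intensity objects or normal cells, normal cells into healthy, pyknosed or fragmented nuclei, and pyknosed cells into mitotic or apoptotic; tubulin, mitochondrial-mass and membrane-permeability phenotypes are per cents of healthy-nucleus cells.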

[1] = 12 h, 1 µM, compound concentration 1 uM, replicate 1
[2] = 12 h, 1 µM, compound concentration 1 uM, replicate 2
[3] = 12 h, 10 µM, compound concentration 10 uM, replicate 1
[4] = 12 h, 10 µM, compound concentration 10 uM, replicate 2
[5] = 24 h, 1 µM, compound concentration 1 uM, replicate 1
[6] = 24 h, 1 µM, compound concentration 1 uM, replicate 2
[7] = 24 h, 10 µM, compound concentration 10 uM, replicate 1
[8] = 24 h, 10 µM, compound concentration 10 uM, replicate 2
[9] = 48 h, 1 µM, compound concentration 1 uM, replicate 1
[10] = 48 h, 1 µM, compound concentration 1 uM, replicate 2
[11] = 48 h, 10 µM, compound concentration 10 uM, replicate 1
[12] = 48 h, 10 µM, compound concentration 10 uM, replicate 2

SMILES: Cl.NCCc1ccc(O)c(O)c1 [DOPAMINE HYDROCHLORIDE]
- Population Apoptotic (%) [1]: 42%
- Population Fragmented Nuclei (%) [1]: 13%
- Population Healthy Nuclei (%) [1]: 63%
- Population Hoechst High Intensity Objects (%) [1]: 1%
- Population Membrane Permeable-Phenotype (%) [1]: 0%
- Population Mitochondria Different-Phenotype (%) [1]: 1%
- Population Mitotic Cells (%) [1]: 57%
- Population Normal (%) [1]: 98%
- Population Pyknosed Nuclei (%) [1]: 23%
- Population Tubulin-Different-Phenotype (%) [1]: 34%
- Total Cell Count [1]: 115
- Population Apoptotic (%) [2]: 44%
- Population Fragmented Nuclei (%) [2]: 34%
- Population Healthy Nuclei (%) [2]: 40%
- Population Membrane Permeable-Phenotype (%) [2]: 4%
- Population Mitochondria Different-Phenotype (%) [2]: 6%
- Population Mitotic Cells (%) [2]: 55%
- Population Pyknosed Nuclei (%) [2]: 24%
- Population Tubulin-Different-Phenotype (%) [2]: 45%
- Total Cell Count [2]: 152
- Population Apoptotic (%) [3]: 56%
- Population Fragmented Nuclei (%) [3]: 14%
- Population Healthy Nuclei (%) [3]: 62%
- Population Hoechst High Intensity Objects (%) [3]: 3%
- Population Membrane Permeable-Phenotype (%) [3]: 0%
- Population Mitochondria Different-Phenotype (%) [3]: 3%
- Population Mitotic Cells (%) [3]: 43%
- Population Normal (%) [3]: 96%
- Population Pyknosed Nuclei (%) [3]: 23%
- Population Tubulin-Different-Phenotype (%) [3]: 14%
- Total Cell Count [3]: 135
- Population Apoptotic (%) [4]: 41%
- Population Fragmented Nuclei (%) [4]: 35%
- Population Healthy Nuclei (%) [4]: 40%
- Population Hoechst High Intensity Objects (%) [4]: 4%
- Population Membrane Permeable-Phenotype (%) [4]: 6%
- Population Mitochondria Different-Phenotype (%) [4]: 6%
- Population Mitotic Cells (%) [4]: 58%
- Population Normal (%) [4]: 95%
- Population Tubulin-Different-Phenotype (%) [4]: 44%
- Total Cell Count [4]: 127
- Population Apoptotic (%) [5]: 55%
- Population Fragmented Nuclei (%) [5]: 14%
- Population Healthy Nuclei (%) [5]: 69%
- Population Hoechst High Intensity Objects (%) [5]: 0%
- Population Membrane Permeable-Phenotype (%) [5]: 1%
- Population Mitochondria Different-Phenotype (%) [5]: 1%
- Population Mitotic Cells (%) [5]: 44%
- Population Normal (%) [5]: 99%
- Population Pyknosed Nuclei (%) [5]: 16%
- Population Tubulin-Different-Phenotype (%) [5]: 31%
- Total Cell Count [5]: 112
- Population Apoptotic (%) [6]: 51%
- Population Fragmented Nuclei (%) [6]: 34%
- Population Healthy Nuclei (%) [6]: 47%
- Population Hoechst High Intensity Objects (%) [6]: 2%
- Population Membrane Permeable-Phenotype (%) [6]: 7%
- Population Mitochondria Different-Phenotype (%) [6]: 0%
- Population Mitotic Cells (%) [6]: 48%
- Population Normal (%) [6]: 97%
- Population Pyknosed Nuclei (%) [6]: 18%
- Population Tubulin-Different-Phenotype (%) [6]: 37%
- Total Cell Count [6]: 150
- Population Apoptotic (%) [7]: 55%
- Population Fragmented Nuclei (%) [7]: 16%
- Population Healthy Nuclei (%) [7]: 69%
- Population Hoechst High Intensity Objects (%) [7]: 2%
- Population Membrane Permeable-Phenotype (%) [7]: 1%
- Population Mitochondria Different-Phenotype (%) [7]: 5%
- Population Mitotic Cells (%) [7]: 44%
- Population Normal (%) [7]: 97%
- Population Pyknosed Nuclei (%) [7]: 13%
- Population Tubulin-Different-Phenotype (%) [7]: 22%
- Total Cell Count [7]: 136
- Population Apoptotic (%) [8]: 47%
- Population Fragmented Nuclei (%) [8]: 37%
- Population Healthy Nuclei (%) [8]: 46%
- Population Hoechst High Intensity Objects (%) [8]: 3%
- Population Membrane Permeable-Phenotype (%) [8]: 3%
- Population Mitochondria Different-Phenotype (%) [8]: 7%
- Population Mitotic Cells (%) [8]: 52%
- Population Normal (%) [8]: 96%
- Population Pyknosed Nuclei (%) [8]: 15%
- Population Tubulin-Different-Phenotype (%) [8]: 56%
- Total Cell Count [8]: 126
- Population Apoptotic (%) [9]: 36%
- Population Fragmented Nuclei (%) [9]: 22%
- Population Healthy Nuclei (%) [9]: 66%
- Population Hoechst High Intensity Objects (%) [9]: 6%
- Population Membrane Permeable-Phenotype (%) [9]: 1%
- Population Mitochondria Different-Phenotype (%) [9]: 2%
- Population Mitotic Cells (%) [9]: 63%
- Population Normal (%) [9]: 93%
- Population Pyknosed Nuclei (%) [9]: 10%
- Population Tubulin-Different-Phenotype (%) [9]: 28%
- Total Cell Count [9]: 110
- Population Apoptotic (%) [10]: 38%
- Population Fragmented Nuclei (%) [10]: 33%
- Population Healthy Nuclei (%) [10]: 52%
- Population Membrane Permeable-Phenotype (%) [10]: 5%
- Population Mitochondria Different-Phenotype (%) [10]: 3%
- Population Mitotic Cells (%) [10]: 61%
- Population Pyknosed Nuclei (%) [10]: 14%
- Population Tubulin-Different-Phenotype (%) [10]: 43%
- Total Cell Count [10]: 159
- Population Apoptotic (%) [11]: 87%
- Population Fragmented Nuclei (%) [11]: 21%
- Population Healthy Nuclei (%) [11]: 66%
- Population Hoechst High Intensity Objects (%) [11]: 4%
- Population Membrane Permeable-Phenotype (%) [11]: 0%
- Population Mitochondria Different-Phenotype (%) [11]: 4%
- Population Mitotic Cells (%) [11]: 12%
- Population Normal (%) [11]: 95%
- Population Pyknosed Nuclei (%) [11]: 11%
- Population Tubulin-Different-Phenotype (%) [11]: 25%
- Total Cell Count [11]: 141
- Population Apoptotic (%) [12]: 90%
- Population Fragmented Nuclei (%) [12]: 31%
- Population Healthy Nuclei (%) [12]: 60%
- Population Hoechst High Intensity Objects (%) [12]: 0%
- Population Membrane Permeable-Phenotype (%) [12]: 7%
- Population Mitotic Cells (%) [12]: 10%
- Population Normal (%) [12]: 99%
- Population Pyknosed Nuclei (%) [12]: 8%
- Population Tubulin-Different-Phenotype (%) [12]: 56%
- Total Cell Count [12]: 116
